Laboratory results reported in ChEMBL document CHEMBL2150854, “Macrocyclic Hedgehog Pathway Inhibitors: Optimization of Cellular Activity and Mode of Action Studies” (ACS Med Chem Lett, 2012).
pIC50: −log10 of the molar value. Blank lines part the entries; values can stand above or below the compound they belong to. The source made the active and inactive calls. No cut-off for these calls is given here.

Legend:
[1] = target: Protein smoothened (Mus musculus) (UniProt P56726); test: Inhibition of Smo in mouse C3H10T1/2 cells assessed as inhibition of human Shh-induced cell differentiation after 48 hrs by alkaline phosphatase reporter assay relative to cyclopamine; type: cell-based; settings: C3H 10T1/2
Chain of Protein smoothened (Mus musculus) (P56726 whole entry): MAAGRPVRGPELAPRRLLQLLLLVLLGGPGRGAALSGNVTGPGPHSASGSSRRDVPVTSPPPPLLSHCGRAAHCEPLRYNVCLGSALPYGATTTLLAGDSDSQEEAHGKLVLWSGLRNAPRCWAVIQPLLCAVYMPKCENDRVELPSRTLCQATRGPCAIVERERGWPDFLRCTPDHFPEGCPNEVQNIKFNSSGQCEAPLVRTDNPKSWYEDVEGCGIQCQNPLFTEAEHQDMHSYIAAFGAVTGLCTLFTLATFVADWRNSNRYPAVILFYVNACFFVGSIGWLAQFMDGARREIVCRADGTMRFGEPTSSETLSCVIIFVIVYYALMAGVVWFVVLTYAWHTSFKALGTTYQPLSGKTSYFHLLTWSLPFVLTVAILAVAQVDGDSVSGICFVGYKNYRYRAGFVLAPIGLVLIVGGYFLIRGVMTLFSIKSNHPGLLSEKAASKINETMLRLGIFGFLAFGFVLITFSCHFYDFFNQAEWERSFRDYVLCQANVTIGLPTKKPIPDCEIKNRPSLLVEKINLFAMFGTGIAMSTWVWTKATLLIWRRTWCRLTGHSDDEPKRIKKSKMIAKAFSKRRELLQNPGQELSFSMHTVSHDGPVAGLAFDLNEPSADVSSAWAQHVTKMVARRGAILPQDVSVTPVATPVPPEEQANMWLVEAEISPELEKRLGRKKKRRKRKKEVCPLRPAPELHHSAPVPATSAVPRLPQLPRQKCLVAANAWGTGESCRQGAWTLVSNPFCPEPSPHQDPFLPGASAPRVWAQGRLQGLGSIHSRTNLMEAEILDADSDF
Outline: (§1)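 Murine mesenchymal C3H10T1/2 cells were induced to differentiate with Shh protein. Differentiation was read as alkaline phosphatase expression, quantified with fluorescent substrates. Uninduced cells served as baseline. IC50 was taken from dose–response curves.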

Protein smoothened [2] = target: T1, Protein smoothened (Mus musculus, UniProt P56726); test: Inhibition of Smo in mouse C3H10T1/2 cells assessed as inhibition of human Shh-induced Gli1 transcriptional activity after 48 hrs by RT-PCR analysis; type: cell-based, C3H 10T1/2
T1 sequence (P56726 whole entry): as above
Outline: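 Murine mesenchymal C3H10T1/2 cells were activated with Shh protein and exposed to inhibitor. Gli1 mRNA was quantified by real-time qPCR, normalised to Actb as internal control, and IC50 was taken from dose–response curves.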

[3] = target: Protein smoothened (Mus musculus) (UniProt P56726); test: Inhibition of Smo in mouse C3H10T1/2 cells assessed as inhibition of human Shh-induced Gli1 transcriptional activity after 48 hrs by RT-PCR analysis relative to cyclopamine; type: cell-based; settings: C3H 10T1/2
C3H 10T1/2 [4] = test: Effect on SAG-induced Gli1 transcription in mouse C3H10T1/2 cells at 103 to 25000 nM by qPCR analysis; type: functional, cell-based
Outline: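 Double-titration (Schild-type) design in murine mesenchymal C3H10T1/2 cells. Gli1 expression is induced by a series of SAG concentrations, each combined with several inhibitor concentrations. Gli1 mRNA is quantified by real-time qPCR with Actb as internal control. SAG dose–response curves are compared across inhibitor levels for shifts and for the maximal induction.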

C3H 10T1/2 [5] = test: Effect on purmorphamine-induced Gli1 transcription in mouse C3H10T1/2 cells at 103 to 25000 nM by qPCR analysis; type: functional, cell-based
[6] = target: Sonic hedgehog protein (Homo sapiens) (UniProt Q15465); test: Inhibition of human Shh-induced mouse C3H10T1/2 cell differentiation after 48 hrs by alkaline phosphatase reporter assay relative to cyclopamine; settings: C3H 10T1/2; outline: as §1
Chain of Sonic hedgehog protein (Homo sapiens) (Q15465 24-197 limits assumed): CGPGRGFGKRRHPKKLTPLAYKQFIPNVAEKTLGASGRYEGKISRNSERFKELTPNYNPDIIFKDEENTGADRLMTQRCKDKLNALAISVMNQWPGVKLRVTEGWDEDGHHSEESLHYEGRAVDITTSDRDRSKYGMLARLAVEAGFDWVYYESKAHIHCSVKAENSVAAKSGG

[7] = target: Protein smoothened (Mus musculus) (UniProt P56726); test: Competitive inhibition of Smo in mouse C3H10T1/2 cells assessed as inhibition of purmorphamine-induced Gli1 transcriptional activity at 103 to 25000 nM by qPCR analysis; type: cell-based; settings: C3H 10T1/2
[8] = target: Protein smoothened (Mus musculus) (UniProt P56726); test: Inhibition of Smo in mouse Ptch-deficient MEF cells assessed as inhibition of Shh-induced Gli1 transcriptional activity in presence of SAG; type: cell-based
[9] = target: Protein smoothened (Mus musculus) (UniProt P56726); test: Ratio of IC50 for Smo in mouse C3H10T1/2 cells assessed as inhibition of human Shh-induced Gli1 transcriptional activity in presence of SAG to IC50 for Smo in mouse C3H10T1/2 cells assessed as inhibition of human Shh-induced Gli1 transcriptional activity; type: cell-based; settings: C3H 10T1/2
[10] = target: Protein smoothened (Mus musculus) (UniProt P56726); test: Inhibition of Smo in mouse C3H10T1/2 cells assessed as inhibition of human Shh-induced Gli1 transcriptional activity after 48 hrs by RT-PCR analysis in presence of SAG; type: cell-based; settings: C3H 10T1/2
Protein smoothened [11] = target: T1, Protein smoothened; test: Inhibition of Smo in mouse Ptch-deficient MEF cells assessed as inhibition of Shh-induced Gli1 transcriptional activity; type: cell-based
Protein smoothened [12] = target: T1, Protein smoothened; test: Inhibition of Smo in mouse Ptch-deficient MEF cells assessed as inhibition of Shh-induced Gli-responsive betagalactosidase activity after 30 hrs by BetaGLo assay; type: cell-based
[13] = target: Protein smoothened (Mus musculus) (UniProt P56726); test: Inhibition of Smo in mouse Ptch-deficient MEF cells assessed as inhibition of Shh-induced Gli-responsive betagalactosidase activity after 30 hrs by BetaGLo assay in presence of SAG; type: cell-based
Outline: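 Ptch-/- MEF β-gal reporter cells were given an inhibitor dose range together with 20 nM SAG. β-Gal activity was read, with untreated cells and 100 nM KAAD-cyclopamine-treated cells as reference levels.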

[14] = target: Protein smoothened (Mus musculus) (UniProt P56726); settings: C3H 10T1/2, at 103 to 25000 nM
[15] = target: Protein smoothened (Mus musculus) (UniProt P56726); test: Competitive inhibition of Smo in mouse C3H10T1/2 cells assessed as inhibition of purmorphamine-induced Gli1 transcriptional activity at 309 to 25000 nM by qPCR analysis; type: cell-based; settings: C3H 10T1/2
C3H 10T1/2 [16] = test: Effect on purmorphamine-induced Gli1 transcription in mouse C3H10T1/2 cells at 55.5 to 4500 nM by qPCR analysis; type: functional, cell-based
[17] = target: Protein smoothened (Mus musculus) (UniProt P56726); settings: C3H 10T1/2, 55.5 to 4500 nM

SMILES: CC(C)N[C@H]1C/C=C/C[C@@H](CC(=O)NCc2ccc(Cl)cc2)C(=O)NC[C@@H](c2ccccc2)OC1=O
- Imax [1]: 41%

SMILES: O=C(C[C@@H]1C/C=C/CCC(=O)N[C@H](c2ccc(Cl)cn2)COC1=O)NCc1ccc(Cl)cc1
- pIC50 (Protein smoothened [2]): 5.37
- Imax [3]: 85%

SMILES: O=C(CN1C/C=C/CCC(=O)N[C@H](c2ccccc2)COC1=O)NCc1ccc(Cl)cc1
- Imax [1]: 47%

SMILES: C[C@@H]1NC(=O)[C@H](CC(=O)NCc2ccc(Cl)cc2)C/C=C/CCC(=O)O[C@@H]1c1ccccc1
- Imax [1]: 77%

SMILES: O=C(C[C@@H]1C/C=C/CCC(=O)O[C@H](c2ccccc2)CNC1=O)NCc1ccc(Cl)cc1
- Activity (C3H 10T1/2 [4]): inactive
- Activity (C3H 10T1/2 [5]): inactive
- Imax [6]: 47%

SMILES: O=C(C[C@@H]1C/C=C/CCC(=O)N[C@H](c2ccc(Cl)cc2)COC1=O)NCc1ccc(Cl)cc1
- inhibition [7]: Active
- inhibition [8]: inactive
- Ratio IC50 [9]: 32
- Imax [1]: 105%
- pIC50 (Protein smoothened [2]): 6.40
- Imax [3]: 100%
- inhibition [10]: inactive
- pIC50 (Protein smoothened [11]): 5.46
- pIC50 (Protein smoothened [12]): 5.70
- inhibition [13]: inactive
- inhibition [14]: Active

SMILES: C[C@H]1[C@@H](c2ccccc2)OC(=O)CC/C=C/C[C@@H](CC(=O)NCc2ccc(Cl)cc2)C(=O)N1C
- Imax [1]: 78%

SMILES: O=C(C[C@@H]1C/C=C/CCC(=O)N[C@H](C2CCCCC2)COC1=O)NCc1ccc(Cl)cc1
- Imax [1]: 75%

SMILES: O=C(C[C@@H]1C/C=C/CCC(=O)N[C@H](Cc2ccccc2)COC1=O)NCc1ccc(Cl)cc1
- inhibition [8]: inactive
- Ratio IC50 [9]: 18
- inhibition [15]: Active
- Imax [1]: 90%
- inhibition [10]: inactive
- pIC50 (Protein smoothened [11]): 5.06
- pIC50 (Protein smoothened [12]): 5.09
- inhibition [13]: inactive
- inhibition [14]: Active

SMILES: O=C(C[C@@H]1C/C=C/CCC(=O)O[C@H](c2ccccc2)CNC1=O)NCCCC(F)(F)F
- Imax [1]: 28%

SMILES: CC1=C2C[C@H]3[C@@H](CC=C4C[C@@H](O)CC[C@@]43C)[C@@H]2CC[C@]12O[C@@H]1C[C@H](C)CN[C@H]1[C@H]2C
- Activity (C3H 10T1/2 [16]): inactive
- inhibition [8]: inactive
- inhibition [10]: inactive
- inhibition [13]: inactive
- inhibition [17]: Active

SMILES: C[C@H]1NC(=O)[C@H](CC(=O)NCc2ccc(Cl)cc2)C/C=C/CCC(=O)O[C@@H]1c1ccccc1
- Imax [1]: 69%

SMILES: C[C@H]1C/C=C\C[C@@H](CC(=O)NCc2ccc(Cl)cc2)C(=O)OC[C@@H](c2ccccc2)NC1=O
- Imax [1]: 97%

SMILES: CC(C)(C)OC(=O)C[C@@H]1C/C=C/CCC(=O)N[C@H](c2ccccc2)COC1=O
- Imax [1]: 60%

Second part, the compound after the results:

- Imax [1]: 54%
SMILES: CC(C)[C@@H]1COC(=O)[C@H](CC(=O)NCc2ccc(Cl)cc2)C/C=C/CCC(=O)N1

- Imax [1]: 86%
SMILES: O=C(C[C@@H]1C/C=C/CCC(=O)N[C@H](c2ccccc2)COC1=O)NCc1ccc(Cl)cc1

- Imax [1]: 106%
SMILES: O=C(C[C@@H]1C/C=C/C[C@H](Cc2ccccc2)C(=O)N[C@H](c2ccccc2)COC1=O)NCc1ccc(Cl)cc1

- Imax [1]: 95%
SMILES: O=C(C[C@@H]1C/C=C/CCC(=O)N[C@@H](c2ccccc2)COC1=O)NCc1ccc(Cl)cc1

- Imax [1]: 59%
SMILES: C[C@H]1[C@@H](c2ccccc2)OC(=O)CCCCC[C@@H](CC(=O)NCc2ccc(Cl)cc2)C(=O)N1C

- Imax [1]: 78%
SMILES: C[C@H]1C/C=C/C[C@@H](CC(=O)NCc2ccc(Cl)cc2)C(=O)OC[C@@H](c2ccccc2)NC1=O

- Imax [1]: 50%
SMILES: O=C(C[C@@H]1C/C=C/CCC(=O)O[C@H](c2ccccc2)CNC1=O)NCc1cccc(Cl)c1

- Imax [1]: 90%
SMILES: O=C(C[C@@H]1C/C=C/CCC(=O)N[C@H](c2ccc(F)cc2)COC1=O)NCc1ccc(Cl)cc1

- Imax [1]: 104%
SMILES: CN1C[C@@H](c2ccccc2)OC(=O)CC/C=C/C[C@@H](Cc2ccc(Cl)cc2)C1=O

- Imax [1]: 53%
SMILES: CCCC[C@@H]1COC(=O)[C@H](CC(=O)NCc2ccc(Cl)cc2)C/C=C/CCC(=O)N1

- Imax [1]: 77%
SMILES: O=C(C[C@@H]1C/C=C/CCC(=O)OC[C@@H]2CCCN2C1=O)NCc1ccc(Cl)cc1

- Imax [1]: 40%
SMILES: O=C(C[C@@H]1C/C=C/CCC(=O)N[C@@H]2c3ccccc3C[C@@H]2OC1=O)NCc1ccc(Cl)cc1
